Results from ChEMBL document CHEMBL1136006, “New PET imaging agent for the serotonin transporter: [(18)F]ACF (2-[(2-amino-4-chloro-5-fluorophenyl)thio]-N,N-dimethyl-benzenmethanamine)” (J Med Chem, 2002).
Active and inactive are the calls of the source. The calls are words filed in the database; no cut-off is given here.

Columns and labels:
[1] = molecular target: Sodium-dependent dopamine transporter (Rattus norvegicus, UniProt P23977); test: In vitro binding affinity in LLC-PK1 cells by Dopamine transporter binding assay by using [125I]IPT as a radioligand; type: cell-based
Procedure, shortened: (§1)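 LLC-PK1 cell membrane homogenates overexpressing DAT or NET. Incubated with 0.4 nM [125I]IPT and 8–10 competitor concentrations (10^-10 to 10^-5 M) in 50 mM Tris-HCl pH 7.4, 120 mM NaCl, 0.1% BSA for 1 h at room temperature. Nonspecific binding defined with 10 μM CFT. Filtered, gamma-counted, nonlinear regression. Mean ± SEM of three determinations in duplicate.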

[2] = molecular target: T1, Sodium-dependent serotonin transporter (Rattus norvegicus, UniProt P31652); test: In vitro binding affinity in LLC-PK1 cells by SERT binding assay by using [125I]IDAM as a radioligand; type: cell-based
Procedure, shortened: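 LLC-PK1 membrane homogenates overexpressing SERT. Incubated with 0.4 nM [125I]IDAM and 8–10 competitor concentrations (10^-10 to 10^-5 M) in 50 mM Tris-HCl pH 7.4, 120 mM NaCl, 0.1% BSA for 1 h at room temperature. Nonspecific binding defined with 1 μM IDAM. Filter-bound activity gamma-counted, nonlinear regression. Mean ± SEM, three determinations in duplicate.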

[3] = molecular target: T2, Sodium-dependent noradrenaline transporter (Homo sapiens, UniProt P23975); test: In vitro binding affinity in LLC-PK1 cells by Norepinephrine transporter binding assay by using [125I]-IPT as a radioligand; type: cell-based; procedure, shortened: as §1
[4] = molecular target: T2, Sodium-dependent noradrenaline transporter; test: Selectivity for norepinephrine transporter
[5] = molecular target: Sodium-dependent dopamine transporter (Rattus norvegicus) (UniProt P23977); test: Selectivity for Dopamine transporter; No inhibition
[6] = molecular target: T1, Sodium-dependent serotonin transporter; test: Inhibition of 5-HT reuptake (SERT) in rat brain synaptosomes.; type: subcellular

T1 sequence (P31652 whole entry): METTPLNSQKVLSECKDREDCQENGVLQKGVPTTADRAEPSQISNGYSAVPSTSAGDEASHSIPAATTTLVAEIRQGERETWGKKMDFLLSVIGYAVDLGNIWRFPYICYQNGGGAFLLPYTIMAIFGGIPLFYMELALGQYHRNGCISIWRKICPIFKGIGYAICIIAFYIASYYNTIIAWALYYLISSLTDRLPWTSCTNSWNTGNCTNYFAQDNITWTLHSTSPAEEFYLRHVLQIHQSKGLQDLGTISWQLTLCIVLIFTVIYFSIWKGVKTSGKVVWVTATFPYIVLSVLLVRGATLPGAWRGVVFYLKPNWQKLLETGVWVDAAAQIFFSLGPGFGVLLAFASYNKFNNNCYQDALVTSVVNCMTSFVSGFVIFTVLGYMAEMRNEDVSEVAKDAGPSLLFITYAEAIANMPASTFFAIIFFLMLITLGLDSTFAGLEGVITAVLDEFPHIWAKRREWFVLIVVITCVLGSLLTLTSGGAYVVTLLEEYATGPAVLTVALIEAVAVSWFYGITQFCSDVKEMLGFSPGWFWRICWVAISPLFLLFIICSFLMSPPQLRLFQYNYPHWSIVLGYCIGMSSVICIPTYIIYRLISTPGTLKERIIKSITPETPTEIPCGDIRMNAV
T2 sequence (P23975 whole entry, looked up): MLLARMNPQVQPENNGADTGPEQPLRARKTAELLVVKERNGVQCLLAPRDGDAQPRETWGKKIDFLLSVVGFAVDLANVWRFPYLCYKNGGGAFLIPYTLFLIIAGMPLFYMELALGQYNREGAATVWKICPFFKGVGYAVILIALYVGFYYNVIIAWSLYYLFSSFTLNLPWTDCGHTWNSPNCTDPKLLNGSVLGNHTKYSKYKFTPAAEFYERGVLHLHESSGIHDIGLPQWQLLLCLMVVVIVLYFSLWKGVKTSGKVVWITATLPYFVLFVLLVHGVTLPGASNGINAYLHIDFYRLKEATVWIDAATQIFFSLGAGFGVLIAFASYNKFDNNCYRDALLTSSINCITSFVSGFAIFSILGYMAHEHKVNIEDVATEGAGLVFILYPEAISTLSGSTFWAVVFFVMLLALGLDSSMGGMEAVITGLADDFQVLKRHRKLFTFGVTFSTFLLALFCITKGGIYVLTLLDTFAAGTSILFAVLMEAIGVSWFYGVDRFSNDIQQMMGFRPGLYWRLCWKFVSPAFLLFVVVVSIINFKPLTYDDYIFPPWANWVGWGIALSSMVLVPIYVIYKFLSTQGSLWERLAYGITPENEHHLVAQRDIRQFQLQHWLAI
Sodium-dependent dopamine transporter, sequence (P23977 whole entry): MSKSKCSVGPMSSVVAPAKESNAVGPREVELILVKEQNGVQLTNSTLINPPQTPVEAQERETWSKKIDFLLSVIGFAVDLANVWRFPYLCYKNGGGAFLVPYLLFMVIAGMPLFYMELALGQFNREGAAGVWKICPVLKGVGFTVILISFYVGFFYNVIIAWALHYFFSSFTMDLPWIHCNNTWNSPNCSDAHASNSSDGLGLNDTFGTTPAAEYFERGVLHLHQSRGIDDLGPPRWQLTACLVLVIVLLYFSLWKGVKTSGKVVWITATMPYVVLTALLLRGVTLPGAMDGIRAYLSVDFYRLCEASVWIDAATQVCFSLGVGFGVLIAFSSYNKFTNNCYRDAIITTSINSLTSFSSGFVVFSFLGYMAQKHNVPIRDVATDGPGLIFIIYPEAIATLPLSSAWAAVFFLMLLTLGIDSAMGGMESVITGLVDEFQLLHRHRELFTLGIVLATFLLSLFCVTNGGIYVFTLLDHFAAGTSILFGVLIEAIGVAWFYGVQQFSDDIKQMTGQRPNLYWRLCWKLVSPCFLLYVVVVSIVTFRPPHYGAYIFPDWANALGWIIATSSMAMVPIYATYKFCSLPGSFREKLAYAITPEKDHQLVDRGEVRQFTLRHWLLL
Sodium-dependent dopamine transporter (Rattus norvegicus), sequence (P23977 whole entry): as above

CN(C)Cc1ccccc1Sc1cc(F)c(Cl)cc1[N+](=O)[O-]
Ki [1]: 31.9 µM
Ki [2]: 0.00416 µM
Ki [3]: 2.81 µM

COc1ccc(Sc2ccccc2CN(C)C)c(N)c1
Ki [2]: 0.0011 µM

CN(C)Cc1ccccc1Sc1ccc(CF)cc1N
Ki [2]: 0.0011 µM

Cc1ccc(Sc2ccccc2CN(C)C)c(N)c1
Ki [2]: 0.0011 µM

CN(C)C(=O)c1ccccc1Sc1cc(N)c(Cl)cc1[N+](=O)[O-]
Ki [1]: 3.05 µM
Ki [2]: 0.00239 µM
Ki [3]: 15 µM

CN(C)Cc1ccccc1Sc1ccc(I)cc1N
Ki [1]: 0.699 µM
Ki [3]: 0.699 µM

CN(C)Cc1ccccc1Sc1ccc(Cl)cc1CO
Ki [4]: 0.055 µM
NI [5]: inactive
Ki [6]: 0.0021 µM
